ChEMBL document CHEMBL2163192, “N,N-Dimethyl-[9-(arylsulfonyl)-2,3,4,9-tetrahydro-1H-carbazol-3-yl]amines as novel, potent and selective 5-HT₆ receptor antagonists” (Bioorg Med Chem Lett, 2012)
Each block holds one molecule with its values, some of them ahead of it.

What was measured:
[1] = target: T1, 5-hydroxytryptamine receptor 6 (Homo sapiens, UniProt P50406); experiment: Binding affinity to human 5-HT6 receptor
Method in brief: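 Radioligand binding assay at human 5-HT6 receptor; Ki values determined in triplicate.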

[2] = target: T1, 5-hydroxytryptamine receptor 6; experiment: Displacement of [3H]LSD from human cloned 5-HT6 receptor expressed in HEK293 cells; assay type: cell-based
[3] = target: T1, 5-hydroxytryptamine receptor 6; experiment: Antagonist activity at human recombinant 5-HT6 receptor expressed in CHO cells assessed as inhibition of 5-HT-stimulated cAMP accumulation after 4 hrs by luciferase reporter gene assay; assay type: functional, cell-based
Method in brief: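 Cell-based, non-radioactive reporter gene assay measuring antagonism of 5-HT-stimulated cAMP formation at human 5-HT6 receptor; IC50 and Kb values determined in duplicate.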

[4] = target: Sodium-dependent serotonin transporter (Homo sapiens) (UniProt P31645); experiment: Inhibition of SERT at 1 uM
Method in brief: (§1)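 In-house selectivity panel of related receptors and transporters; each compound tested at 1 μM and 10 μM; percent inhibition determined in duplicate and the mean of the two reported.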

[5] = target: T2, Alpha-1B adrenergic receptor (Homo sapiens) (UniProt P35368); experiment: Inhibition of alpha1B adrenergic receptor at 1 uM; method in brief: as §1
T2 sequence (whole entry): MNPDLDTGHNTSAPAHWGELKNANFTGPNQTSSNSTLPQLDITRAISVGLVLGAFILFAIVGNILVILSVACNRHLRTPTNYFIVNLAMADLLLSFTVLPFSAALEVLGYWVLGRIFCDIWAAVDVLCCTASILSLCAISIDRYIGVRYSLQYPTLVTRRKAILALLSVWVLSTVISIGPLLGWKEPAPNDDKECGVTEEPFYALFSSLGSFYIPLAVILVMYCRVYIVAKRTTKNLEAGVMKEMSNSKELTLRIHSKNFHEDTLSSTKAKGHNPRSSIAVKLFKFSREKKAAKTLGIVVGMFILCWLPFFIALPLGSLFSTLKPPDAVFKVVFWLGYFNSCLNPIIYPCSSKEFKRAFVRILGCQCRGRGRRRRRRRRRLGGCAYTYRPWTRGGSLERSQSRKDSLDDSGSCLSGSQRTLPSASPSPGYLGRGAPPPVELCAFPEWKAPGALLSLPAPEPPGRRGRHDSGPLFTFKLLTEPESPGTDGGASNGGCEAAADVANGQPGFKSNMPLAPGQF

[6] = target: T2, Alpha-1B adrenergic receptor (Homo sapiens); experiment: Inhibition of alpha1B adrenergic receptor at 10 uM; method in brief: as §1
[7] = target: T3, 5-hydroxytryptamine receptor 1A (Homo sapiens) (UniProt P08908); experiment: Inhibition of 5-HT1A receptor at 1 uM; method in brief: as §1
T3 sequence (whole entry): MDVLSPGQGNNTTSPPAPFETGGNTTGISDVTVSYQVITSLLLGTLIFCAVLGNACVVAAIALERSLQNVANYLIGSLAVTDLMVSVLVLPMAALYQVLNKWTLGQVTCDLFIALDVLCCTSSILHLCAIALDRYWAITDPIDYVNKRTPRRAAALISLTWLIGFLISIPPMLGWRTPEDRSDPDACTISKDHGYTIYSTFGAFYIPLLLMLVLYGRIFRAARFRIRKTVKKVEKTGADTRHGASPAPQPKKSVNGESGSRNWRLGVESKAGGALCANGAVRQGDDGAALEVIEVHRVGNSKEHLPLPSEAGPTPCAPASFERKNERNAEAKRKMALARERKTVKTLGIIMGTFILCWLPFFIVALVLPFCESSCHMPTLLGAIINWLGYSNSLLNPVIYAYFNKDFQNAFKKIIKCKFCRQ

[8] = target: T3, 5-hydroxytryptamine receptor 1A (Homo sapiens); experiment: Inhibition of 5-HT1A receptor at 10 uM; method in brief: as §1
[9] = target: 5-hydroxytryptamine receptor 2A (Homo sapiens) (UniProt P28223); experiment: Inhibition of 5-HT2A receptor at 1 uM; method in brief: as §1
[10] = target: 5-hydroxytryptamine receptor 2A (Homo sapiens) (UniProt P28223); experiment: Inhibition of 5-HT2A receptor at 10 uM; method in brief: as §1
[11] = target: D(2) dopamine receptor (Homo sapiens) (UniProt P14416); experiment: Inhibition of dopamine D2 receptor at 1 uM; method in brief: as §1
[12] = target: D(2) dopamine receptor (Homo sapiens) (UniProt P14416); experiment: Inhibition of dopamine D2 receptor at 10 uM; method in brief: as §1
[13] = target: Sodium-dependent dopamine transporter (Homo sapiens) (UniProt Q01959); experiment: Inhibition of DAT at 1 uM; method in brief: as §1
[14] = target: Sodium-dependent dopamine transporter (Homo sapiens) (UniProt Q01959); experiment: Inhibition of DAT at 10 uM; method in brief: as §1
[15] = target: Histamine H3 receptor (Homo sapiens) (UniProt Q9Y5N1); experiment: Inhibition of histamine H3 receptor at 1 uM; method in brief: as §1
[16] = target: Histamine H3 receptor (Homo sapiens) (UniProt Q9Y5N1); experiment: Inhibition of histamine H3 receptor at 10 uM; method in brief: as §1
[17] = target: Histamine H4 receptor (Homo sapiens) (UniProt Q9H3N8); experiment: Inhibition of histamine H4 receptor at 1 uM; method in brief: as §1
[18] = target: Histamine H4 receptor (Homo sapiens) (UniProt Q9H3N8); experiment: Inhibition of histamine H4 receptor at 10 uM; method in brief: as §1
CYP2C19 = CYP2C19 (Homo sapiens, UniProt P33261); experiment: Inhibition of human CYP2C19 at 3 uM; assay type: ADME
Method in brief: (§2)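 Isoform-selective inhibition assays using heterologously expressed human CYP enzymes; compounds tested at 3 μM; percent inhibition reported.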

CYP2D6 = CYP2D6 (Homo sapiens, UniProt P10635); experiment: Inhibition of human CYP2D6 at 3 uM; assay type: ADME; method in brief: as §2
CYP3A4 = CYP3A4 (Homo sapiens, UniProt P08684); experiment: Inhibition of human CYP3A4 at 3 uM; assay type: ADME; method in brief: as §2
[19] = target: Sodium-dependent serotonin transporter (Homo sapiens) (UniProt P31645); experiment: Inhibition of SERT at 10 uM; method in brief: as §1
[20] = Drug metabolism in human liver microsomes; assay type: ADME, Microsome; details: read-out: Drug metabolism
[21] = Drug metabolism in rat liver microsomes; assay type: ADME, Microsome; details: read-out: Drug metabolism

Chain of D(2) dopamine receptor (Homo sapiens) (P14416 whole entry): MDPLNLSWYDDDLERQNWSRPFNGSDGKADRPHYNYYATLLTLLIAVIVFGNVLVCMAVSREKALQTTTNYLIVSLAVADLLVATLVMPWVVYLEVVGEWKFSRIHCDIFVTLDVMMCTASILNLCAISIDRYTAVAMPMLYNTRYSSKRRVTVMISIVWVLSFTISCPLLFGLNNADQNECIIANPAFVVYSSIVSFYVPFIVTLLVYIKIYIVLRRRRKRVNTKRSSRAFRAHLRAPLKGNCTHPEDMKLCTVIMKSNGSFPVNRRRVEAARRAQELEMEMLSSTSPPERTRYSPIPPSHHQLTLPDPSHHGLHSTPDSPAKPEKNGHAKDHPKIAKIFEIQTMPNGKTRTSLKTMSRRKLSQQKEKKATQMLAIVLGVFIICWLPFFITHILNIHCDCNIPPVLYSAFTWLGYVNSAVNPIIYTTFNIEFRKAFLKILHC
Chain of Sodium-dependent serotonin transporter (Homo sapiens) (P31645 whole entry, looked up): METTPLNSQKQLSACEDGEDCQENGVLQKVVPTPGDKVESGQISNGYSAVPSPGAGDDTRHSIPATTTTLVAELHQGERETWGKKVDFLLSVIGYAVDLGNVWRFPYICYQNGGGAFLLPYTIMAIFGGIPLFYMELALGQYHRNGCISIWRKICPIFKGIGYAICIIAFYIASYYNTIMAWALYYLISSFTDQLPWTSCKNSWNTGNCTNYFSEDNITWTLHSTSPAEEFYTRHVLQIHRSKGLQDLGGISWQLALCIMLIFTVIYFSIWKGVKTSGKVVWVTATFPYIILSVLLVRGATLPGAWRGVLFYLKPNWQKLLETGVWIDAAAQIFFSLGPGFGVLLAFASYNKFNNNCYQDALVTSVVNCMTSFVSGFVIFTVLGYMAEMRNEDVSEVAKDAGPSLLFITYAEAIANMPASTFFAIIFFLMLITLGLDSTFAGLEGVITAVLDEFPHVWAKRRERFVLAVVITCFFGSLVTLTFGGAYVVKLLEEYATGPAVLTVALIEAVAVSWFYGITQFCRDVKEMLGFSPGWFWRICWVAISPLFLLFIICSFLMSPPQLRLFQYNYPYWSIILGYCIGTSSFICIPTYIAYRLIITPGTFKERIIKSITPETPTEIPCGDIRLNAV
Chain of Histamine H3 receptor (Homo sapiens) (Q9Y5N1 whole entry): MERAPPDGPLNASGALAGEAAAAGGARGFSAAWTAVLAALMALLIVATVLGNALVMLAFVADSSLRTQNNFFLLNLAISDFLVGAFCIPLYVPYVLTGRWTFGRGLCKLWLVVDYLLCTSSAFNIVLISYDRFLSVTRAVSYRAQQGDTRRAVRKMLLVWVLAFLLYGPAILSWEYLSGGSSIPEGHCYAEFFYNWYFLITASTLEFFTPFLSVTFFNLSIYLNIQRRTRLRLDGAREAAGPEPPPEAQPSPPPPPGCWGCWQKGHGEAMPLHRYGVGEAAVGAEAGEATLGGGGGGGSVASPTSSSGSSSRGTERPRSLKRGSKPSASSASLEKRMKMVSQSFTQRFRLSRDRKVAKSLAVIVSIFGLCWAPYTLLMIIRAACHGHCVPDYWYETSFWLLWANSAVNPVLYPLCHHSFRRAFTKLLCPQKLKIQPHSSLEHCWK
Chain of Sodium-dependent dopamine transporter (Homo sapiens) (Q01959 whole entry): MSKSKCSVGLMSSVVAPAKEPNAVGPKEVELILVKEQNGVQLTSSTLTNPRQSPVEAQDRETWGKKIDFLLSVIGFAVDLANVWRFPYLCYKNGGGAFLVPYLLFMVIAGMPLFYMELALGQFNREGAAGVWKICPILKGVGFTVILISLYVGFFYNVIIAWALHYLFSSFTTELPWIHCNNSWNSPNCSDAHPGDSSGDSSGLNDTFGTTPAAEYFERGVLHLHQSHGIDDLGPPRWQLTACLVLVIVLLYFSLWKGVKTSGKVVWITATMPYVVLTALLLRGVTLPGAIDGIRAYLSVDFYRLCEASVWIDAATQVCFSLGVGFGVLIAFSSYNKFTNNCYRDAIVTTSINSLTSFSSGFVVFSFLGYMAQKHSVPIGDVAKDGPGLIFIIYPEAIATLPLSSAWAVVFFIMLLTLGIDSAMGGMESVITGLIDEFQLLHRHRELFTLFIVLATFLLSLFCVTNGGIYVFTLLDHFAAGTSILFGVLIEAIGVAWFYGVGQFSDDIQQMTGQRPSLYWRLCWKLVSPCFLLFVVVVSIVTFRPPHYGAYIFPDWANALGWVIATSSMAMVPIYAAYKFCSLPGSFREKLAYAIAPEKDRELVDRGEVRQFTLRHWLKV
Chain of 5-hydroxytryptamine receptor 2A (Homo sapiens) (P28223 whole entry): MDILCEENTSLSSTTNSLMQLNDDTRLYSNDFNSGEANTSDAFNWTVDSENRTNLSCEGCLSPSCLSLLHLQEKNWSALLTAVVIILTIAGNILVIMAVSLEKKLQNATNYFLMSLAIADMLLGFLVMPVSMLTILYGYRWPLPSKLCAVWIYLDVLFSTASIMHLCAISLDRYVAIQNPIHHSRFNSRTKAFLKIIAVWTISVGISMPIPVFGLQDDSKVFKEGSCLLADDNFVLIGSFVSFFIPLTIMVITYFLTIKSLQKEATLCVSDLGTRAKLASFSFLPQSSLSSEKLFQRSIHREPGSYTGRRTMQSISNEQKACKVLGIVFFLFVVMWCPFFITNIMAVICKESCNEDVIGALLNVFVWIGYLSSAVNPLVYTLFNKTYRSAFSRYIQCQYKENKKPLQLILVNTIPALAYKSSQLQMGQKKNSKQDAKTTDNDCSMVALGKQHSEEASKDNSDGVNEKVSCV
T1 sequence (P50406 whole entry): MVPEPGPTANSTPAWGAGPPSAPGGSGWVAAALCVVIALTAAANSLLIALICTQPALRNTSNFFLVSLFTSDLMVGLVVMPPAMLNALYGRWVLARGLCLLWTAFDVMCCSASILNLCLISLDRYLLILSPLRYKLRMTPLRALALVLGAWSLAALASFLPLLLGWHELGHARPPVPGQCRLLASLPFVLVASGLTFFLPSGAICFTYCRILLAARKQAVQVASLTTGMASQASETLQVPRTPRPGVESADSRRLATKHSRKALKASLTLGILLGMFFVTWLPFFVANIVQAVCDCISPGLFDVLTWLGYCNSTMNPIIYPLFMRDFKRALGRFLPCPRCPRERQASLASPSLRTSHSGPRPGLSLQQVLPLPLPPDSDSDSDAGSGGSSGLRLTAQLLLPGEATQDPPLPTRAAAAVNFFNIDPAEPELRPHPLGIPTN
Chain of CYP3A4 (P08684 whole entry): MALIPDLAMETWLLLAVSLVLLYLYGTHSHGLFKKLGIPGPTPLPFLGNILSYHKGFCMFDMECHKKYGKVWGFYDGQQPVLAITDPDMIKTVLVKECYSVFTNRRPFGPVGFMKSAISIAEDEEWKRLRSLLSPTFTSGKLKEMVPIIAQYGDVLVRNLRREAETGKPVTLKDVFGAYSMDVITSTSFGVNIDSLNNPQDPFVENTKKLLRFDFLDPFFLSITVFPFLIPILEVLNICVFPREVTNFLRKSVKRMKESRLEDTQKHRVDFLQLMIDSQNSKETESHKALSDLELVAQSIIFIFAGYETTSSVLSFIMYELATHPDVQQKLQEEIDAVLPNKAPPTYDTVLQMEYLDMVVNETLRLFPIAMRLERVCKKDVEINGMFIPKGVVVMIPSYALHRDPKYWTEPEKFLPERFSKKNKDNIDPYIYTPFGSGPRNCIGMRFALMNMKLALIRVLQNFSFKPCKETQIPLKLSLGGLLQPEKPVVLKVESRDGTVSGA
Chain of CYP2D6 (P10635 whole entry): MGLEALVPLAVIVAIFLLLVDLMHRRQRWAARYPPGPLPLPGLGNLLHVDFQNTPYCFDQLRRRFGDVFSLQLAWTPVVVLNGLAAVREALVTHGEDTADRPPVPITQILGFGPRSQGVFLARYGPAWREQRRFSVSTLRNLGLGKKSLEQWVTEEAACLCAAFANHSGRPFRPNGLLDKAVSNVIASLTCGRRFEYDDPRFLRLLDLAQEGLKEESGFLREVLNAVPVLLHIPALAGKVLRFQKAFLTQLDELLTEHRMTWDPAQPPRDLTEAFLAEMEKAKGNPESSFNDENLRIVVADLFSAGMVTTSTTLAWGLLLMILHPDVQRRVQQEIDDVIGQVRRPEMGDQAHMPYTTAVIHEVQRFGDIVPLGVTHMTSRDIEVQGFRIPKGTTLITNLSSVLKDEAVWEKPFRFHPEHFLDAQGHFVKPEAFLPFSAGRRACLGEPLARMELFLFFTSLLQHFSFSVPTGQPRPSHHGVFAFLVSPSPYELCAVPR
Chain of CYP2C19 (P33261 whole entry, canonical isoform): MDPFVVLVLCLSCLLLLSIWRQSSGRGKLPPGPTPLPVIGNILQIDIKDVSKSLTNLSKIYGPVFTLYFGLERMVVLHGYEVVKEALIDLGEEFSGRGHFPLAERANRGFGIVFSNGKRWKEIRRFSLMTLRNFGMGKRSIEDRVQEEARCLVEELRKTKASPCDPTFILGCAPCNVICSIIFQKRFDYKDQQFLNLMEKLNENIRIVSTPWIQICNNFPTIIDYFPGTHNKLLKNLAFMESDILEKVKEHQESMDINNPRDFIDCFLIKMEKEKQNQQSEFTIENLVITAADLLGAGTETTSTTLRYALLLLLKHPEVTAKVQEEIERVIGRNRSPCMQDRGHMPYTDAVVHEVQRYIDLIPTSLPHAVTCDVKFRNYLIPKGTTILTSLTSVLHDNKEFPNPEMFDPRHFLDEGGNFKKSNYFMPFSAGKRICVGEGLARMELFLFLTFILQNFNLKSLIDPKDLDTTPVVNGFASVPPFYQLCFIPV

SMILES: NC1Cc2cccc3c2c(cn3S(=O)(=O)c2ccccc2)C1 (configuration not stated)
Ki [1]: 1.6 nM

Ki [1]: 96 nM
SMILES: COc1ccc2c(c1)c(CCN(C)C)c1n2S(=O)(=O)c2ccccc2-1

Ki [2]: 19.8 nM
SMILES: COc1ccc(S(=O)(=O)n2c3c(c4cc(OC)ccc42)CC(N(C)C)CC3)cc1 (racemic)

Ki [2]: 73.4 nM
SMILES: NC1CCc2c(c3ccccc3n2S(=O)(=O)c2cccc(C(F)(F)F)c2)C1 (racemic)

Ki [2]: 39.1 nM
SMILES: COc1ccc2c(c1)c1c(n2S(=O)(=O)c2cccc(C(F)(F)F)c2)CCC(N)C1 (racemic)

SMILES: CN(C)C1CCc2c(c3ccccc3n2S(=O)(=O)c2ccccc2)C1 (racemic)
Ki [2]: 8.82 nM

Ki [2]: 1.83 nM | IC50 [3]: 2060 nM | Kb [3]: 21.5 nM | inhibition [4]: 0% | inhibition [5]: 4.22% | inhibition [6]: 16.2% | inhibition [7]: 22.3% | inhibition [8]: 43.9% | inhibition [9]: 15.2% | inhibition [10]: 51.4% | inhibition [11]: 16.4% | inhibition [12]: 67.4% | inhibition [13]: 0% | inhibition [14]: 7.7% | inhibition [15]: 23.4% | inhibition [16]: 24.8% | inhibition [17]: 0% | inhibition [18]: 3.85% | inhibition at 3 µM (CYP2C19): 50% | inhibition at 3 µM (CYP2D6): 50% | inhibition at 3 µM (CYP3A4): 10% | inhibition [19]: 2.77%
SMILES: CN(C)C1CCc2c(c3cc(Br)ccc3n2S(=O)(=O)c2ccccc2)C1 (racemic)

SMILES: CN(C)C1CCc2c(c3cc(Cl)ccc3n2S(=O)(=O)c2ccccc2)C1 (racemic)
Ki [2]: 16.1 nM

SMILES: CSc1ccc2c(c1)c1c(n2S(=O)(=O)c2ccccc2)CCC(N(C)C)C1 (racemic)
Ki [2]: 4.57 nM

Ki [2]: 7.95 nM
SMILES: CN(C)C1CCc2c(c3cc(F)cc(F)c3n2S(=O)(=O)c2ccccc2)C1 (racemic)

SMILES: CN(C)C1CCc2c(c3ccccc3n2S(=O)(=O)c2ccc(Br)cc2)C1 (racemic)
Ki [2]: 15.5 nM

Ki [2]: 41.1 nM
SMILES: CN(C)C1CCc2c(c3cc(Cl)ccc3n2S(=O)(=O)c2ccc(Br)cc2)C1 (racemic)

Ki [2]: 4.21 nM | inhibition [4]: 2.69% | inhibition [5]: 4.24% | inhibition [6]: 7.92% | inhibition [7]: 29.9% | inhibition [8]: 50.3% | inhibition [9]: 7.37% | inhibition [10]: 35.2% | inhibition [11]: 15.3% | inhibition [12]: 32.1% | inhibition [13]: 0% | inhibition [14]: 7.21% | inhibition [15]: 11% | inhibition [16]: 39.9% | inhibition [17]: 4.9% | inhibition [18]: 10.3% | inhibition [19]: 1.49%
SMILES: CN(C)C1CCc2c(c3ccccc3n2S(=O)(=O)c2cccc(Cl)c2)C1 (racemic)

Ki [2]: 5.01 nM
SMILES: CN(C)C1CCc2c(c3cc(F)ccc3n2S(=O)(=O)c2cccc(Cl)c2)C1 (racemic)

Ki [2]: 2.68 nM
SMILES: CSc1ccc2c(c1)c1c(n2S(=O)(=O)c2cccc(Cl)c2)CCC(N(C)C)C1 (racemic)

Ki [2]: 1.92 nM | IC50 [3]: 1950 nM | Kb [3]: 20.4 nM | inhibition [4]: 9.14% | inhibition [5]: 5.26% | inhibition [6]: 8.72% | inhibition [7]: 44.5% | inhibition [8]: 57.5% | inhibition [9]: 5.6% | inhibition [10]: 19.6% | inhibition [11]: 16.3% | inhibition [12]: 60.4% | inhibition [13]: 18.4% | inhibition [14]: 24.8% | inhibition [15]: 26.8% | inhibition [16]: 49.1% | inhibition [17]: 4.14% | inhibition [18]: 18% | inhibition at 3 µM (CYP2C19): 50% | inhibition at 3 µM (CYP2D6): 50% | inhibition at 3 µM (CYP3A4): 10% | metabolised [20]: 17% | metabolised [21]: 72% | inhibition [19]: 20.7%
SMILES: CN(C)C1CCc2c(c3ccccc3n2S(=O)(=O)c2cccc(C(F)(F)F)c2)C1 (racemic)

SMILES: CN(C)C1CCc2c(c3cc(Br)ccc3n2S(=O)(=O)c2cccc(C(F)(F)F)c2)C1 (racemic)
Ki [2]: 5.5 nM

Ki [2]: 12.2 nM
SMILES: CN(C)C1CCc2c(c3cc(Cl)ccc3n2S(=O)(=O)c2cccc(C(F)(F)F)c2)C1 (racemic)

Ki [2]: 3.71 nM
SMILES: COc1ccc2c(c1)c1c(n2S(=O)(=O)c2cccc(C(F)(F)F)c2)CCC(N(C)C)C1 (racemic)

Ki [2]: 2.85 nM
SMILES: CN(C)C1CCc2c(c3ccccc3n2S(=O)(=O)c2ccccc2Br)C1 (racemic)

Ki [2]: 8.13 nM
SMILES: CN(C)C1CCc2c(c3cc(Cl)ccc3n2S(=O)(=O)c2ccccc2Br)C1 (racemic)

Ki [2]: 5.02 nM
SMILES: CN(C)C1CCc2c(c3cc(F)ccc3n2S(=O)(=O)c2ccccc2Br)C1 (racemic)

SMILES: CN(C)C1CCc2c(c3ccccc3n2S(=O)(=O)c2ccccc2Cl)C1 (racemic)
Ki [2]: 9.15 nM

Ki [2]: 4.68 nM
SMILES: COc1ccc2c(c1)c1c(n2S(=O)(=O)c2ccccc2Cl)CCC(N(C)C)C1 (racemic)

SMILES: CN(C)C1CCc2c(c3ccccc3n2S(=O)(=O)c2ccccc2F)C1 (racemic)
Ki [2]: 10.4 nM

SMILES: COc1ccc2c(c1)c1c(n2S(=O)(=O)c2ccccc2F)CCC(N(C)C)C1 (racemic)
Ki [2]: 3.63 nM

SMILES: Cc1ccc(S(=O)(=O)n2c3c(c4ccccc42)CC(N(C)C)CC3)cc1 (racemic)
Ki [2]: 8.28 nM

SMILES: Cc1ccc(S(=O)(=O)n2c3c(c4cc(Cl)ccc42)CC(N(C)C)CC3)cc1 (racemic)
Ki [2]: 18.1 nM

SMILES: CC(C)c1ccc(S(=O)(=O)n2c3c(c4cc(Br)ccc42)CC(N(C)C)CC3)cc1 (racemic)
Ki [2]: 7.5 nM

SMILES: COc1ccc(S(=O)(=O)n2c3c(c4ccccc42)CC(N(C)C)CC3)cc1 (racemic)
Ki [2]: 20.4 nM

Ki [2]: 29 nM
SMILES: COc1ccc(S(=O)(=O)n2c3c(c4cc(Br)ccc42)CC(N(C)C)CC3)cc1 (racemic)

Ki [2]: 6.89 nM
SMILES: COc1ccc(S(=O)(=O)n2c3c(c4cc(SC)ccc42)CC(N(C)C)CC3)cc1 (racemic)

Ki [2]: 70.6 nM
SMILES: CN(C)C1CCc2c(c3cc(Br)ccc3n2S(=O)(=O)c2cc(C(F)(F)F)ccc2Cl)C1 (racemic)

Ki [2]: 61.2 nM
SMILES: CN(C)C1CCc2c(c3cc(Br)ccc3n2S(=O)(=O)c2ccc(F)c(F)c2F)C1 (racemic)

SMILES: CN(C)C1CCc2c(c3cc(Br)ccc3n2S(=O)(=O)c2ccc(F)c(F)c2)C1 (racemic)
Ki [2]: 29 nM

SMILES: CNC1CCc2c(c3ccccc3n2S(=O)(=O)c2cccc(C(F)(F)F)c2)C1 (racemic)
Ki [2]: 17.1 nM

Ki [2]: 13.1 nM
SMILES: CNC1CCc2c(c3cc(OC)ccc3n2S(=O)(=O)c2cccc(C(F)(F)F)c2)C1 (racemic)
